# In the M2OR odorant receptor database:
# Tests used:
# Details in all cases: stereoisomer not certain
# OR56B4 (Homo sapiens) = target: T1, OR56B4 (Homo sapiens) (UniProt Q8NH76)
# T1 sequence (whole entry): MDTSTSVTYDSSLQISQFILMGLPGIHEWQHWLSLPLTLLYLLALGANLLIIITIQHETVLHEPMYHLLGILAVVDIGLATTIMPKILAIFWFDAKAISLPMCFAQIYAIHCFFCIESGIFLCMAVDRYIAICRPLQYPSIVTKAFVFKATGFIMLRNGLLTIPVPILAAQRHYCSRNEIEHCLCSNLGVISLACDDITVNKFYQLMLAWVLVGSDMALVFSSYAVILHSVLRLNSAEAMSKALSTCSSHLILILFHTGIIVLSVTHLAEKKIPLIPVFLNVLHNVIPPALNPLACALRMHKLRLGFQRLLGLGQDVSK
# In short: (§1)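 Assay methods differ from source to source, frequently being transient luciferase assays in mammalian cell lines. For each receptor–molecule pair, the label responsive (active) applies when the original authors judged the measured signal statistically different from baseline, and non-responsive (inactive) applies otherwise.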
# OR5A1 (Homo sapiens) = target: T2, OR5A1 (Homo sapiens) (UniProt Q8NGJ0)
# T2 sequence (whole entry): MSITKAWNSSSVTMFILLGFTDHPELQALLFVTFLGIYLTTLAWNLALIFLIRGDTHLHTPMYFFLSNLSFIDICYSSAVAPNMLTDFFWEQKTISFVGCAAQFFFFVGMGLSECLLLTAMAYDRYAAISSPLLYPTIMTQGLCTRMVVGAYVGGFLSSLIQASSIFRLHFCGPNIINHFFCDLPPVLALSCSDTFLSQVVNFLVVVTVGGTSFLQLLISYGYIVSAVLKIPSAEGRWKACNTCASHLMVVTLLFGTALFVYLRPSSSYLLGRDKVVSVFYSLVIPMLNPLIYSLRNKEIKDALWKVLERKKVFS
# In short: as §1
# OR5A2 (Homo sapiens) = target: T3, OR5A2 (Homo sapiens) (UniProt Q8NGI9)
# T3 sequence (whole entry): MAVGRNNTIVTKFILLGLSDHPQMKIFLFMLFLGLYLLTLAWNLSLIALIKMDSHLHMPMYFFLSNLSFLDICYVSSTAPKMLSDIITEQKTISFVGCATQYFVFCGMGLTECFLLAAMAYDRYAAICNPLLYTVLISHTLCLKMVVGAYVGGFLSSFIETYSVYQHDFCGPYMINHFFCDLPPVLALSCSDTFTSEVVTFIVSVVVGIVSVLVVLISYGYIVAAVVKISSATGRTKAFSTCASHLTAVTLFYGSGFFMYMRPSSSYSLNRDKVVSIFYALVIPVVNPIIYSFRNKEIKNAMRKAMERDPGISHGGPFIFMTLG
# In short: as §1
# OR5AC1 (Homo sapiens) = OR5AC1 (Homo sapiens) (UniProt P0C628)
# Sequence of OR5AC1 (Homo sapiens) (P0C628 whole entry): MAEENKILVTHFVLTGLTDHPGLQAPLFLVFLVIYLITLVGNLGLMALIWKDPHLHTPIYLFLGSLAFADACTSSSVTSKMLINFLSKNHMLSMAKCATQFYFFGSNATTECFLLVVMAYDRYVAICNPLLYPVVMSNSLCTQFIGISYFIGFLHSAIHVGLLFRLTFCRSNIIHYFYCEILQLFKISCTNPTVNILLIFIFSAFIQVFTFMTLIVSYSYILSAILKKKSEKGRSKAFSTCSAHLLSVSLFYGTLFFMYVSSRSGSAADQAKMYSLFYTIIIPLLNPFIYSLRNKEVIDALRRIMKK
# In short: as §1
# OR5AC2 (Homo sapiens) = target: T4, OR5AC2 (Homo sapiens) (UniProt Q9NZP5)
# T4 sequence (whole entry): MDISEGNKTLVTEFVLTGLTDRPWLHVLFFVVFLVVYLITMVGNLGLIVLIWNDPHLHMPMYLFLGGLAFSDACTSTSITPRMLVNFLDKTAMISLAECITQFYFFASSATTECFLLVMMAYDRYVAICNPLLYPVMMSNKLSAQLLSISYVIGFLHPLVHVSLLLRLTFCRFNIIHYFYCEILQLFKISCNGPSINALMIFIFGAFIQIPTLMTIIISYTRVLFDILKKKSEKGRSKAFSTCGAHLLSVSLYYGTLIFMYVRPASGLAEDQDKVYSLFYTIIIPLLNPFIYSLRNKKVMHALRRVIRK
# In short: as §1
# OR5AK2 (Homo sapiens) = target: T5, OR5AK2 (Homo sapiens) (UniProt Q8NH90)
# T5 sequence (whole entry): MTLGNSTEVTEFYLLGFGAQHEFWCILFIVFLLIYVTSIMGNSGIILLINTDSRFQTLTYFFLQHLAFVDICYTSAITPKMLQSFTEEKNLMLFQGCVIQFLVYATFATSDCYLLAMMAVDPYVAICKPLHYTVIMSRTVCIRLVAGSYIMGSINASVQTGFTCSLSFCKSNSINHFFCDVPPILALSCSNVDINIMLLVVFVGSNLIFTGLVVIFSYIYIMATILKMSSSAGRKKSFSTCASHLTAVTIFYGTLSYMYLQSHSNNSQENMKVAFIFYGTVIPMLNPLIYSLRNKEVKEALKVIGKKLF
# In short: as §1
# OR5AL1 (Homo sapiens) = OR5AL1 (Homo sapiens) (UniProt P0C617)
# Sequence of OR5AL1 (Homo sapiens) (P0C617 whole entry): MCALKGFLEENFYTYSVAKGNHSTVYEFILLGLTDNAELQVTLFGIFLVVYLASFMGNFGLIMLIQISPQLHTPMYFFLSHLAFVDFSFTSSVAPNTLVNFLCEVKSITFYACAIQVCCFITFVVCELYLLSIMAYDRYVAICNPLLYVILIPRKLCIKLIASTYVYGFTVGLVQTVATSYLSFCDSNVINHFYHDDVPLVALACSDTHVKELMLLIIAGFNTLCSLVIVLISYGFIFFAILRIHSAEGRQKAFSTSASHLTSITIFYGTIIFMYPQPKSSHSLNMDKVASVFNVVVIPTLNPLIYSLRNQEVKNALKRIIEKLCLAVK
# In short: as §1
# OR5AN1 (Homo sapiens) = target: T6, OR5AN1 (Homo sapiens) (UniProt Q8NGI8)
# T6 sequence (whole entry): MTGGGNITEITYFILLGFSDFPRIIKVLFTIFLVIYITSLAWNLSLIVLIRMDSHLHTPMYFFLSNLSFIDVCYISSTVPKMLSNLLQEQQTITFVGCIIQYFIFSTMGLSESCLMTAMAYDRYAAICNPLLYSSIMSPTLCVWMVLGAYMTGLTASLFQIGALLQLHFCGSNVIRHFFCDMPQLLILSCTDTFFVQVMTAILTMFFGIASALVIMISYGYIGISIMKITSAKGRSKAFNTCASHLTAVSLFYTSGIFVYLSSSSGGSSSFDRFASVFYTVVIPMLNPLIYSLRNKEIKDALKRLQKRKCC
# In short: as §1
# OR5AP2 (Homo sapiens) = target: T7, OR5AP2 (Homo sapiens) (UniProt Q8NGF4)
# T7 sequence (whole entry): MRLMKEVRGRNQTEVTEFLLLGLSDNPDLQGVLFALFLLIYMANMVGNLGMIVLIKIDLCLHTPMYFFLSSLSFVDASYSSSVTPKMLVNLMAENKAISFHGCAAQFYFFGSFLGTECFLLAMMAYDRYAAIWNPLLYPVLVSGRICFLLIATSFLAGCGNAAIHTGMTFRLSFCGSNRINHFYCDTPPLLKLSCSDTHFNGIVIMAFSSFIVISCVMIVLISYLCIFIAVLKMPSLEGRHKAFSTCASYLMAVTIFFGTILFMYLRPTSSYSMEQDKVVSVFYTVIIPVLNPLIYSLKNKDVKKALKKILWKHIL
# In short: as §1
# OR5AR1 (Homo sapiens) = target: T8, OR5AR1 (Homo sapiens) (UniProt Q8NGP9)
# T8 sequence (whole entry): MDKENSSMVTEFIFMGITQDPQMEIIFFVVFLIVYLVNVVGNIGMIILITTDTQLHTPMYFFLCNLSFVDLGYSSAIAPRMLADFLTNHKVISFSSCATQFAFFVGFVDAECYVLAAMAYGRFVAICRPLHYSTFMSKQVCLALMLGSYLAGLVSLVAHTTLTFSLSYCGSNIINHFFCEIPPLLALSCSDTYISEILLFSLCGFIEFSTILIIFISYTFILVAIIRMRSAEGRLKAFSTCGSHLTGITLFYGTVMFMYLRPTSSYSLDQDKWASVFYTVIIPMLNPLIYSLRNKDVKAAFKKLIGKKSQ
# In short: as §1
# OR5AS1 (Homo sapiens) = target: T9, OR5AS1 (Homo sapiens) (UniProt Q8N127)
# T9 sequence (whole entry): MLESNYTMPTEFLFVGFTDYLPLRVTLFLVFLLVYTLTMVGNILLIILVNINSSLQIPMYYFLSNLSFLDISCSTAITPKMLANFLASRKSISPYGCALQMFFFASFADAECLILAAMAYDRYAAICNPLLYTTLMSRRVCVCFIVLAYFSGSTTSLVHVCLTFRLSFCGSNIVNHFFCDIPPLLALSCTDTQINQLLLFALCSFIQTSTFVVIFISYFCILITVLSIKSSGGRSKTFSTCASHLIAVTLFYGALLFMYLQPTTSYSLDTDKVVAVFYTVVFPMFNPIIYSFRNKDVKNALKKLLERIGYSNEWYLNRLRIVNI
# In short: as §1
# OR5AU1 (Homo sapiens) = target: T10, OR5AU1 (Homo sapiens) (UniProt Q8NGC0)
# T10 sequence (whole entry): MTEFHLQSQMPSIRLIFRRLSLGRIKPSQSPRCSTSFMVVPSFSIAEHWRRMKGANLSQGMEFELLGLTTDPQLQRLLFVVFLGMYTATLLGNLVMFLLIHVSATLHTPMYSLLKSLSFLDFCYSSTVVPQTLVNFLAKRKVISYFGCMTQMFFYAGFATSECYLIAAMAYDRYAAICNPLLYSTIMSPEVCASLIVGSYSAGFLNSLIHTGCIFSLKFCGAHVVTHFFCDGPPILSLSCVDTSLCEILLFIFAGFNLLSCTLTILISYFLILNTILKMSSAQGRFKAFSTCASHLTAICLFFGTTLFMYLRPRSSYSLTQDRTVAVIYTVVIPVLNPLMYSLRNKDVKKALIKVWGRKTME
# In short: as §1
# OR5B12 (Homo sapiens) = target: T11, OR5B12 (Homo sapiens) (UniProt Q96R08)
# T11 sequence (whole entry): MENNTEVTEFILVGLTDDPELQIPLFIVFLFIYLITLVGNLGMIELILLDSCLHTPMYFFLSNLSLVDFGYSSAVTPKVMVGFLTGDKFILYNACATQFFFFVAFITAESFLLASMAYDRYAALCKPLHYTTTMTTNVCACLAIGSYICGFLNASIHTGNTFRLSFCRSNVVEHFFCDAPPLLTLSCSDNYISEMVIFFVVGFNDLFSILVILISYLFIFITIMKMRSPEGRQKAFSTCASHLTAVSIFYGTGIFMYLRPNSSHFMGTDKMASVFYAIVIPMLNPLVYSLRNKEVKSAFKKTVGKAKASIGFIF
# In short: as §1
# OR5B17 (Homo sapiens) = target: T12, OR5B17 (Homo sapiens) (UniProt Q8NGF7)
# T12 sequence (whole entry): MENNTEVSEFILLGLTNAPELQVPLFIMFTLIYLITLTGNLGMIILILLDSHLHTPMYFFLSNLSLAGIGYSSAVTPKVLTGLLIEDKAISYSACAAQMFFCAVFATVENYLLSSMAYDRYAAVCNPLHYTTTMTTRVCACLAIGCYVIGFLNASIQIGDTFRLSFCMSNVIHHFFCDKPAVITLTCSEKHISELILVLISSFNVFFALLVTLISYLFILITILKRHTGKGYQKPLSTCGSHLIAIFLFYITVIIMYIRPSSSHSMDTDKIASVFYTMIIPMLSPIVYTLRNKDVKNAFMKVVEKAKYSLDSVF
# In short: as §1
# OR5B2 (Homo sapiens) = target: T13, OR5B2 (Homo sapiens) (UniProt Q96R09)
# T13 sequence (whole entry): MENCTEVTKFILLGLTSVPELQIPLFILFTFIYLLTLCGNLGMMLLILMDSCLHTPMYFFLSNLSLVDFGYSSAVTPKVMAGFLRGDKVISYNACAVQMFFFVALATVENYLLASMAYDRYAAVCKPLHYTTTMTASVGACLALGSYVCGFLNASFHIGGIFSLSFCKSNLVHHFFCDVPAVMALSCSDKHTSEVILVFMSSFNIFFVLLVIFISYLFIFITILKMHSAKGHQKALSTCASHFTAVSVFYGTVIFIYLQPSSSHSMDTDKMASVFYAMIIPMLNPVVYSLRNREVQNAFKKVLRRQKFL
# In short: as §1
# OR5B21 (Homo sapiens) = target: T14, OR5B21 (Homo sapiens) (UniProt A6NL26)
# T14 sequence (whole entry): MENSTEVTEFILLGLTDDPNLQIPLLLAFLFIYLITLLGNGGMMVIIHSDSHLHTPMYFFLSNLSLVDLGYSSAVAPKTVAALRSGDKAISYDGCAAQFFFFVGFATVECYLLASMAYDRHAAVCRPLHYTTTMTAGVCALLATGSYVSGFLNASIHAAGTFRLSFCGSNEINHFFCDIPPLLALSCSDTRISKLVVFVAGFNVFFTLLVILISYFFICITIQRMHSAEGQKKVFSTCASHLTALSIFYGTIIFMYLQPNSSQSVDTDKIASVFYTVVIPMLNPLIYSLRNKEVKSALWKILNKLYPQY
# In short: as §1
# OR5B3 (Homo sapiens) = target: T15, OR5B3 (Homo sapiens) (UniProt Q8NH48)
# T15 sequence (whole entry): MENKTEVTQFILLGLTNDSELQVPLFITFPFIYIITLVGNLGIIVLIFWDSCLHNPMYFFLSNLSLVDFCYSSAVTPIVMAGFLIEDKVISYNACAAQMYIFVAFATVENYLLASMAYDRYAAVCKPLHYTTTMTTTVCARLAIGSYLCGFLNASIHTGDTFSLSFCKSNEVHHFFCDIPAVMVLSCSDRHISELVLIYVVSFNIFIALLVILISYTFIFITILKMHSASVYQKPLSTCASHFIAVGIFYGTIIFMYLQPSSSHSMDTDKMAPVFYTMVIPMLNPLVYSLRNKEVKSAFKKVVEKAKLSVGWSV
# In short: as §1
SMILES,odorant receptor agonist call (OR56B4 (Homo sapiens)),odorant receptor agonist call (OR5A1 (Homo sapiens)),odorant receptor agonist call (OR5A2 (Homo sapiens)),odorant receptor agonist call (OR5AC1 (Homo sapiens)),odorant receptor agonist call (OR5AC2 (Homo sapiens)),odorant receptor agonist call (OR5AK2 (Homo sapiens)),odorant receptor agonist call (OR5AL1 (Homo sapiens)),odorant receptor agonist call (OR5AN1 (Homo sapiens)),odorant receptor agonist call (OR5AP2 (Homo sapiens)),odorant receptor agonist call (OR5AR1 (Homo sapiens)),odorant receptor agonist call (OR5AS1 (Homo sapiens)),odorant receptor agonist call (OR5AU1 (Homo sapiens)),odorant receptor agonist call (OR5B12 (Homo sapiens)),odorant receptor agonist call (OR5B17 (Homo sapiens)),odorant receptor agonist call (OR5B2 (Homo sapiens)),odorant receptor agonist call (OR5B21 (Homo sapiens)),odorant receptor agonist call (OR5B3 (Homo sapiens))
CC(=O)c1c(C)c([N+](=O)[O-])c(C(C)(C)C)c([N+](=O)[O-])c1C,inactive,inactive,inactive,inactive,inactive,inactive,inactive,active,inactive,inactive,inactive,inactive,inactive,inactive,inactive,inactive,inactive
OCc1ccccc1,,,,,inactive,,,,,,,,,inactive,,,
CC1CCCCCCCCCCCCC(=O)C1 (stereo unspecified),inactive,inactive,inactive,inactive,inactive,inactive,inactive,active,inactive,inactive,inactive,inactive,inactive,inactive,inactive,inactive,inactive
